Experimental data: ChEMBL document CHEMBL1221323, “Iodination of verapamil for a stronger induction of death, through GSH efflux, of cancer cells overexpressing MRP1” (Bioorg Med Chem, 2010); call rule not given here

Legend:
[1] = system: BHK-21; experiment: Cytotoxicity against hamster BHK21 cells expressing MRP1 after 96 hrs by MTT assay; type: functional, cell-based; settings: Mesocricetus auratus, BHK-21, 96 h
In short: (§1)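 Cells plated at 1.0 × 10⁴/well and grown 17 h, then exposed to compound diluted in complete medium (0.5% DMSO) for 96 h at 37 °C, 5% CO₂. MTT at 0.5 mg/mL added for 4 h, dye removed, formazan dissolved in isopropanol, absorbance read at 570 nm. IC50 taken from sigmoidal fits of triplicate dose–response curves.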

[2] = system: BHK-21; experiment: Cytotoxicity against hamster BHK21 cells after 96 hrs by MTT assay; type: functional, cell-based; settings: Mesocricetus auratus, BHK-21, 96 h; in short: as §1
[3] = target: T1, Multidrug resistance-associated protein 1 (Homo sapiens, UniProt P33527); experiment: Inhibition of MRP1 expressed in hamster BHK21 cells assessed as reduction of GSH efflux at 5 uM after up to 50 to 60 mins; type: cell-based; settings: bhk-21, 5 µM
T1 sequence (P33527 whole entry): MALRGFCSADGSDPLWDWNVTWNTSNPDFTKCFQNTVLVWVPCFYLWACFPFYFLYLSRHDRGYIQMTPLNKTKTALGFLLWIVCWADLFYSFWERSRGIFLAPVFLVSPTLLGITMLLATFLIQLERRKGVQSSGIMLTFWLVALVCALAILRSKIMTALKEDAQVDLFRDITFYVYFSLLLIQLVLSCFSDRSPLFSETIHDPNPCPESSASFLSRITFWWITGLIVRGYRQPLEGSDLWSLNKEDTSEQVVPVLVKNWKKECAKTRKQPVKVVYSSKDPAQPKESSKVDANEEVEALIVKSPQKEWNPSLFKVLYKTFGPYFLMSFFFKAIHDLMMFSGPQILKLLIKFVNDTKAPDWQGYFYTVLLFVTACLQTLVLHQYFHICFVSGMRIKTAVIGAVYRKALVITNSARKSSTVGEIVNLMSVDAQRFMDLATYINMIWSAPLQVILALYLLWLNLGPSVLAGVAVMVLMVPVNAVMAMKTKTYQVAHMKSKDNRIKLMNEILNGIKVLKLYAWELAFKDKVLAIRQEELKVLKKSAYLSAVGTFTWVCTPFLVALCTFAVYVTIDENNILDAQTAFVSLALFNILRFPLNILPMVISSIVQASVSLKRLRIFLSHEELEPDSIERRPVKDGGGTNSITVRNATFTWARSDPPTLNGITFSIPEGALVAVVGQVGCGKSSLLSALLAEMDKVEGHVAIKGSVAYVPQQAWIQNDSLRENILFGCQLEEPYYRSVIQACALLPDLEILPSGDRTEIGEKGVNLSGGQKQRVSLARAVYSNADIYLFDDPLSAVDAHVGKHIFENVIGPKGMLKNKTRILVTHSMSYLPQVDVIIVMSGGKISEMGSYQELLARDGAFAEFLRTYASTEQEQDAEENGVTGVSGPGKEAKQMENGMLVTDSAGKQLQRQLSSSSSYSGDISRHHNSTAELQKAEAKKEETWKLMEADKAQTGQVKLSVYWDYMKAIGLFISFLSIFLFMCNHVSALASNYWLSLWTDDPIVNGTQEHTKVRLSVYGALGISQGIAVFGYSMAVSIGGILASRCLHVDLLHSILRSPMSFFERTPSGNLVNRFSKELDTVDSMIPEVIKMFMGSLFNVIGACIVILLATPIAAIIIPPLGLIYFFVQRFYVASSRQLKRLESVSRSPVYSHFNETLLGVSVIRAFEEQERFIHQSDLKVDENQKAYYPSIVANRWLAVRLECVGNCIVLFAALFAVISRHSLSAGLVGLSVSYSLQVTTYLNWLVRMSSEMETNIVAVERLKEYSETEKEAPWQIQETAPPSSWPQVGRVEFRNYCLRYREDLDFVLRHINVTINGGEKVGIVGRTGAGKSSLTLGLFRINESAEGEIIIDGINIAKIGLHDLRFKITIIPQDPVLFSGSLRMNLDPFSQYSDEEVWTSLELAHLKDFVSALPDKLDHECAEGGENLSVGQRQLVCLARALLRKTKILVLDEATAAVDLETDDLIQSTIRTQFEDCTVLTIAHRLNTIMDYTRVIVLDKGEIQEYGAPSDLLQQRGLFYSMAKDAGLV
In short: (§2)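 Cells from the MRP1-transfected BHK-21 line (kept under methotrexate) were seeded at 1.0 × 10⁵/well, grown 17 h, then given 5 µM compound (DMSO ≤0.5%) for 10–120 min. Cells were washed in cold PBS and lysed in 0.1% Triton X-100. Total glutathione was measured by DTNB/NADPH/GSH reductase recycling (A412 kinetic, 2 min) and normalized to Bradford protein. Residual GSH is expressed as % of untreated cells; time to 50% loss is reported; triplicates.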

[4] = target: T1, Multidrug resistance-associated protein 1; experiment: Inhibition of MRP1 expressed in hamster BHK21 cells assessed as reduction of GSH efflux at 5 uM after up to 120 mins; type: cell-based; settings: bhk-21, 2 h; in short: as §2

`COc1ccc(C(C#N)(CCCN(C)CCCc2cc(I)c(O)c(I)c2)C(C)C)cc1OC` (configuration not stated) gave an IC50 [1] of 6 µM and an IC50 [2] of 33.1 µM.
With `COc1ccc(C(C#N)(CCCN(C)CCCc2ccc(O)cc2)C(C)C)cc1OC` (configuration not stated) the “inhibition (INH)” value [3] was “Not Active”, the IC50 [1] was 20.9 µM and the IC50 [2] was at least 100 µM.
Compound `COc1ccc(C(C#N)(CCCNCCc2cc(I)c(O)c(I)c2)C(C)C)cc1OC` (configuration not stated) has an IC50 [1] of 1.96 µM and an IC50 [2] of 13.8 µM.
For `COc1ccc(C(C#N)(CCCN(C)Cc2ccc(O)c(I)c2)C(C)C)cc1OC` (configuration not stated), the IC50 [1] was 13 µM and the IC50 [2] was 14.1 µM.
With `COc1ccc(CCN(C)CCCC(C#N)(c2ccc(OC)c(OC)c2)C(C)C)cc1` (configuration not stated) the “inhibition (INH)” value [4] was “Not Active”, the IC50 [1] was 17.2 µM and the IC50 [2] was 33.6 µM.
In the case of `COc1ccc(CCN(C)CCCC(C#N)(c2ccc(OC)c(OC)c2)C(C)C)cc1I` (configuration not stated), the “inhibition (INH)” value [4] is reported as “Not Active”, the IC50 [1] is reported as 4.7 µM and the IC50 [2] is reported as 13 µM.
For `COc1ccc(C(C#N)(CCCNCCc2ccc(O)c(I)c2)C(C)C)cc1OC` (configuration not stated), the IC50 [1] was 0.78 µM and the IC50 [2] was 14.2 µM.
`COc1ccc(CCN(C)CCCC(C#N)(c2ccc(OC)c(OC)c2)C(C)C)cc1OC` (configuration not stated) [VERAPAMIL] was tested, and the IC50 [1] was 10.6 µM and the IC50 [2] was at least 100 µM.
In the case of `COc1ccc(C(C#N)(CCCN(C)Cc2cc(I)c(O)c(I)c2)C(C)C)cc1OC` (configuration not stated), the IC50 [1] is reported as 6.6 µM and the IC50 [2] is reported as 27.4 µM.
`COc1ccc(C(C#N)(CCCN(C)CCc2ccc(O)c(I)c2)C(C)C)cc1OC` (configuration not stated) was tested, and the IC50 [1] was 8.6 µM and the IC50 [2] was 32.8 µM.
In the case of `COc1ccc(C(C#N)(CCCN(C)Cc2ccc(O)cc2)C(C)C)cc1OC` (configuration not stated), the “inhibition (INH)” value [3] is reported as “Not Active”, the IC50 [1] is reported as 6.6 µM and the IC50 [2] is reported as 28.5 µM.
Work on `COc1ccc(C(C#N)(CCCN(C)CCc2cc(I)c(O)c(I)c2)C(C)C)cc1OC` (configuration not stated) yielded an IC50 [1] of 1.1 µM and an IC50 [2] of 54.7 µM.
For `COc1ccc(C(C#N)(CCCN(C)CCCc2ccc(O)c(I)c2)C(C)C)cc1OC` (configuration not stated), the IC50 [1] was 9.3 µM and the IC50 [2] was 9.4 µM.
Work on `COc1ccc(C(C#N)(CCCN(C)CCc2ccc(O)cc2)C(C)C)cc1OC` (configuration not stated) yielded an IC50 [1] of 11.7 µM and an IC50 [2] of 55.9 µM.
`COc1ccc(C(C#N)(CCCNCCc2ccc(O)cc2)C(C)C)cc1OC` (configuration not stated) showed an IC50 [1] of 38.1 µM and an IC50 [2] of at least 100 µM.
For `COc1ccc(C(C#N)(CCCN(C)CCc2cc(I)c(OC)c(I)c2)C(C)C)cc1OC` (configuration not stated), the “inhibition (INH)” value [4] was “Not Active”, the IC50 [1] was 1.7 µM and the IC50 [2] was 8.9 µM.
